From ChEMBL document CHEMBL3286180, “Efficacious inhaled PDE4 inhibitors with low emetic potential and long duration of action for the treatment of COPD” (J Med Chem, 2014)
Values after ≈ are worked out from the molar mass of the structure shown. Active and inactive are the calls of the source. No cut-off for these calls is given here.

How the values were obtained:
[1] = Clearance in dog; assay type: ADME, organism-based, Canis lupus familiaris; conditions: in vivo
[2] = target: Voltage-gated inwardly rectifying potassium channel KCNH2 (Homo sapiens, UniProt Q12809); assay: Inhibition of human ERG
[3] = target: T1, 3',5'-cyclic-AMP phosphodiesterase 4B (Homo sapiens, UniProt Q07343); assay: Inhibition of human recombinant PDE4B using [3H]cAMP by packard topcount scintillation counting analysis
PBMC = assay: Antiinflammatory activity in human PBMC assessed as inhibition of LPS-induced TNFalpha production after 20 hrs by fluorescence linked immunosorbant assay; assay type: functional, cell-based
Blood [4] = assay: Antiinflammatory activity in human whole blood assessed as inhibition of LPS-induced TNFalpha production after 20 hrs by ELISA; assay type: functional, tissue-based
[5] = Fraction unbound in human plasma; assay type: ADME, cell-free
[6] = Fraction unbound in rat plasma; assay type: ADME, cell-free
[7] = Lipophilicity, log D of the compound; assay type: physicochemical; conditions: octanol/water
[8] = Intrinsic clearance in human liver microsomes; assay type: ADME; conditions: read-out: CLH
[9] = Intrinsic clearance in rat hepatocytes measured per 10^6 cells; assay type: ADME, cell-based, Hepatocyte; conditions: read-out: CLH
[10] = Clearance in rat at 1 mg/kg, iv; assay type: ADME, organism-based; parameters: dose 1 mg/kg, route intravenous; conditions: in vivo
How it was run: (§1)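 Rat pharmacokinetics were run at 1 mg/kg, given iv or by intratracheal instillation, with 2−3 animals per study.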

[11] = (§2) Volume of distribution at steady state in rat at 1 mg/kg, iv; assay type: ADME, organism-based; parameters: dose 1 mg/kg, route intravenous; conditions: in vivo, read-out: Vdss
[12] = (§3) Half life in rat at 1 mg/kg, iv; assay type: ADME, organism-based; parameters: dose 1 mg/kg, route intravenous; conditions: in vivo; how it was run: as §1
[13] = Half life in rat at 1 mg/kg, it; assay type: ADME, organism-based; parameters: dose 1 mg/kg, route endotracheal; conditions: in vivo, inhaled or intranasal; how it was run: as §1
Rattus norvegicus [14] = assay: Apparent volume of distribution in rat at 1 mg/kg, iv; assay type: ADME, organism-based; parameters: dose 1 mg/kg, route intravenous; conditions: in vivo; how it was run: as §1
Rattus norvegicus [15] = assay: Antiinflammatory activity in nasally dosed Sprague-Dawley rat assessed as inhibition of LPS-induced bronchoalveolar lavage neutrophils measured as nebulizer concentration administered as […]; assay type: functional
How it was run: (§4)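 ED80 was derived from the nose-only nebulized-solution dose response in rats dosed 30 min before LPS challenge, with neutrophilia as the readout. ED80 is given as nebulizer concentration, as the matching terminal total lung concentration, and as lung deposited dose estimated from measured filter sample and terminal lung levels.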

[16] = target: 3',5'-cyclic-AMP phosphodiesterase 4D (Homo sapiens, UniProt Q08499); assay: Inhibition of human PDE4D using [3H]cAMP by packard topcount scintillation counting analysis
[17] = target: 3',5'-cyclic-AMP phosphodiesterase 4A (Homo sapiens, UniProt P27815); assay: Inhibition of human PDE4A1A using [3H]cAMP by packard topcount scintillation counting analysis
[18] = target: T1, 3',5'-cyclic-AMP phosphodiesterase 4B; assay: Inhibition of human recombinant PDE4B at high-affinity rolipram binding site
[19] = Volume of distribution at steady state in dog; assay type: ADME, organism-based, Canis lupus familiaris; conditions: in vivo, read-out: Vdss
[20] = Apparent volume of distribution in dog; assay type: ADME, organism-based, Canis lupus familiaris; conditions: in vivo, read-out: Vz/F
[21] = Oral bioavailability in dog; assay type: ADME, organism-based, Canis lupus familiaris; conditions: in vivo
[22] = Half life in dog; assay type: ADME, organism-based, Canis lupus familiaris; conditions: in vivo
Rattus norvegicus [23] = assay: Antiinflammatory activity in nasally dosed Sprague-Dawley rat assessed as inhibition of LPS-induced bronchoalveolar lavage neutrophils measured as lung concentration administered as […]; assay type: functional; how it was run: as §4
Rattus norvegicus [24] = assay: Antiinflammatory activity in nasally dosed Sprague-Dawley rat assessed as inhibition of LPS-induced bronchoalveolar lavage neutrophils measured as lung deposited dose administered as […]; assay type: functional; how it was run: as §4
[25] = Lipophilicity, log K of the compound; assay type: physicochemical; conditions: octanol/water
Rattus norvegicus [26] = assay: Antiinflammatory activity in Sprague-Dawley rat assessed as inhibition of LPS-induced bronchoalveolar lavage neutrophils measured as terminal lung concentration at 0.003 mg/ml, inhalation administered as nebulized suspension; assay type: functional
How it was run: (§5)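 Rats were given the compound as an aqueous nebulized aerosol by nose-only inhalation 30 min before LPS challenge. Dose is expressed as mg/mL nebulizer concentration. Lung neutrophilia was the readout, and terminal lung concentration (nM) was measured. Groups held 8−10 animals per treatment.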

Rattus norvegicus [27] = assay: Antiinflammatory activity in Sprague-Dawley rat assessed as inhibition of LPS-induced bronchoalveolar lavage neutrophils measured as terminal lung concentration at 0.01 mg/ml, inhalation administered as nebulized suspension; assay type: functional; how it was run: as §5
Rattus norvegicus [28] = assay: Antiinflammatory activity in Sprague-Dawley rat assessed as inhibition of LPS-induced bronchoalveolar lavage neutrophils measured as terminal lung concentration at 0.03 mg/ml, inhalation administered as nebulized suspension; assay type: functional; how it was run: as §5
Rattus norvegicus [29] = assay: Antiinflammatory activity in Sprague-Dawley rat assessed as inhibition of LPS-induced bronchoalveolar lavage neutrophils measured as terminal lung concentration at 0.1 mg/ml, inhalation administered as nebulized suspension; assay type: functional; how it was run: as §5
Rattus norvegicus [30] = assay: Antiinflammatory activity in Sprague-Dawley rat assessed as inhibition of LPS-induced bronchoalveolar lavage neutrophils measured as terminal lung concentration at 0.03 mg/ml, inhalation administered as […] treated 12 hrs before LPS; assay type: functional
How it was run: (§6)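 Duration protocol: rats received a nose-only inhalation of nebulized aqueous compound solution 12 h before LPS challenge. Dose is expressed as mg/mL nebulizer concentration. Readout was LPS-induced pulmonary neutrophilia, with terminal lung concentration (nM) measured. Groups held 8−10 animals per treatment.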

Rattus norvegicus [31] = assay: Antiinflammatory activity in Sprague-Dawley rat assessed as inhibition of LPS-induced bronchoalveolar lavage neutrophils measured as terminal lung concentration at 0.1 mg/ml, inhalation administered as […] treated 12 hrs before LPS; assay type: functional; how it was run: as §6
Rattus norvegicus [32] = assay: Antiinflammatory activity in Sprague-Dawley rat assessed as inhibition of LPS-induced bronchoalveolar lavage neutrophils measured as terminal lung concentration at 0.3 mg/ml, inhalation administered as nebulized suspension treated 12 hrs before LPS; assay type: functional; conditions: in the assay text read “nebulized solution” for “nebulized suspension”; how it was run: as §6
[33] = target: T2, 3',5'-cyclic-AMP phosphodiesterase 4B (Rattus norvegicus, UniProt P14646)
T2 sequence (P14646 whole entry): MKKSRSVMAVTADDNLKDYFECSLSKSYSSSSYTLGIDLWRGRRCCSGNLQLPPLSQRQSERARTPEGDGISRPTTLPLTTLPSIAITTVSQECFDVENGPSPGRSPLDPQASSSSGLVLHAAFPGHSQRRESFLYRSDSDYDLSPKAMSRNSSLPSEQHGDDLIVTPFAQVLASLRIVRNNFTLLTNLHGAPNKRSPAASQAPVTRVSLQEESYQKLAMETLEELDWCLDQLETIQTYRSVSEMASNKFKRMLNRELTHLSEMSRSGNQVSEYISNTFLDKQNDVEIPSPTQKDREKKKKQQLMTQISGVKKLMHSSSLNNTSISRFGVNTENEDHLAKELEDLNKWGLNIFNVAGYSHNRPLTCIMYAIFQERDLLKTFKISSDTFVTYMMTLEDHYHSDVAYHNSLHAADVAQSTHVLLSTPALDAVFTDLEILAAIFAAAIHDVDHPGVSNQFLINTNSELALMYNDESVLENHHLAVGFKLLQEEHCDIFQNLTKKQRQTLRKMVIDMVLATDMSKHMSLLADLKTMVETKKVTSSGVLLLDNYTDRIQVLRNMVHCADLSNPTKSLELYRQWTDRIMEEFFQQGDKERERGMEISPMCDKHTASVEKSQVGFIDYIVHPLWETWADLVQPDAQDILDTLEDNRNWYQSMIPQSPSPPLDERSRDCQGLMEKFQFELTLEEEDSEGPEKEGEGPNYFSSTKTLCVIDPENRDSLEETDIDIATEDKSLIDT

Rattus norvegicus [34] = assay: Antiinflammatory activity in Sprague-Dawley rat assessed as inhibition of LPS-induced bronchoalveolar lavage neutrophils at 0.03 mg/ml, inhalation administered as nebulized suspension; assay type: functional, organism-based; how it was run: as §5
Rattus norvegicus [35] = assay: Antiinflammatory activity in Sprague-Dawley rat assessed as inhibition of LPS-induced bronchoalveolar lavage neutrophils at 0.01 to 0.1 mg/ml, inhalation administered as nebulized suspension; assay type: functional, organism-based; how it was run: as §5
Rattus norvegicus [36] = assay: Antiinflammatory activity in Sprague-Dawley rat assessed as inhibition of LPS-induced bronchoalveolar lavage neutrophils up to 350 nM, inhalation administered as nebulized […] treated 12 hr before LPS challenge; assay type: functional, organism-based; how it was run: as §6
[37] = Aqueous solubility of the compound at pH 7.4; assay type: physicochemical; conditions: aqueous medium
Rattus norvegicus [38] = assay: as §2; assay type: ADME, organism-based; parameters: dose 1 mg/kg, route intravenous; conditions: in vivo
Rattus norvegicus [39] = assay: as §3; assay type: ADME, organism-based; parameters: dose 1 mg/kg, route intravenous; conditions: in vivo; how it was run: as §1
Rattus norvegicus [40] = assay: Antiinflammatory activity in Sprague-Dawley rat assessed as inhibition of LPS-induced bronchoalveolar lavage neutrophils measured as LPS duration at 0.03 to 3 mg/ml, inhalation administered as nebulized suspension; assay type: functional, organism-based; how it was run: as §6
Blood [41] = assay: tissue or blood; conditions: Rattus norvegicus, 20 h, read-out: pIC50 (converted)

T1 sequence (Q07343 whole entry): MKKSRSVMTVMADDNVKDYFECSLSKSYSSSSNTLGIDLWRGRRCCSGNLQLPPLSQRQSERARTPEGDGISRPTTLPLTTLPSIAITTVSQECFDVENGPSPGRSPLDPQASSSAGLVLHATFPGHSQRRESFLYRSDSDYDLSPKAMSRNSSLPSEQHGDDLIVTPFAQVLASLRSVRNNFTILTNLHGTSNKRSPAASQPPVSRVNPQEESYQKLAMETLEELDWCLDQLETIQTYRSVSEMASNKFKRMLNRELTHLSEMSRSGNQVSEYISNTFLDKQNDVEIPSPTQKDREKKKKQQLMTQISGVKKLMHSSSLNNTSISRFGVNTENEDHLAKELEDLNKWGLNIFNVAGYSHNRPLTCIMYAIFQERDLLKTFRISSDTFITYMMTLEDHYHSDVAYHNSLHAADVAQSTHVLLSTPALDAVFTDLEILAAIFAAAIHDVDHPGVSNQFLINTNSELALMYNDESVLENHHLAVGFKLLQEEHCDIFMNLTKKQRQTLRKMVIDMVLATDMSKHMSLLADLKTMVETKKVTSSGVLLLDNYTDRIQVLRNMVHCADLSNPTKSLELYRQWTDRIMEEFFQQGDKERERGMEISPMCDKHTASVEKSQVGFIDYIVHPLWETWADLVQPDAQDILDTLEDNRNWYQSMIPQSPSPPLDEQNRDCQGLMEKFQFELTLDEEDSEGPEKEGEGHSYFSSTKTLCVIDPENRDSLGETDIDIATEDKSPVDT
Chain of 3',5'-cyclic-AMP phosphodiesterase 4A (P27815 whole entry): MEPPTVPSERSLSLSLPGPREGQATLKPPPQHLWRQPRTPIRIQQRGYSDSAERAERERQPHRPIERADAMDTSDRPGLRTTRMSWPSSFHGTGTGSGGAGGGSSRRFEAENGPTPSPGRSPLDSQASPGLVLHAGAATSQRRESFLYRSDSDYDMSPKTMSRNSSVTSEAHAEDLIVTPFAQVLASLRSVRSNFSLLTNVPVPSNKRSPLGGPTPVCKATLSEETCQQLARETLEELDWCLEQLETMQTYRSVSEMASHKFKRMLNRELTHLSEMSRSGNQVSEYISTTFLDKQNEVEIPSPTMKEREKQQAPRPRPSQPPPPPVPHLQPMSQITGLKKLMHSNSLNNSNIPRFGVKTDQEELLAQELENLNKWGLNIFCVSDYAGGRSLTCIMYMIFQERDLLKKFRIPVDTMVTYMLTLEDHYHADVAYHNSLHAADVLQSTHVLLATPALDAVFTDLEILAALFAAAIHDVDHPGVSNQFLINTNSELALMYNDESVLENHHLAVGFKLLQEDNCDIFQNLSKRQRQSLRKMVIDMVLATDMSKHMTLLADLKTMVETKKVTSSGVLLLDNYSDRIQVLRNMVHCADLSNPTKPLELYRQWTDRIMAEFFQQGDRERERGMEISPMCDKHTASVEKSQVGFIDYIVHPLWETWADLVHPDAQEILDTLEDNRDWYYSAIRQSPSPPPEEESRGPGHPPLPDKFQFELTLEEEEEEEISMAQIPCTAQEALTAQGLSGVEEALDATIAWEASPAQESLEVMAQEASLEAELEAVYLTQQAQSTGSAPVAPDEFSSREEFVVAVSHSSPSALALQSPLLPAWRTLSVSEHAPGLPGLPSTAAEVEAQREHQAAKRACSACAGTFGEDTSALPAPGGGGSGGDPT
Chain of 3',5'-cyclic-AMP phosphodiesterase 4D (Q08499 whole entry): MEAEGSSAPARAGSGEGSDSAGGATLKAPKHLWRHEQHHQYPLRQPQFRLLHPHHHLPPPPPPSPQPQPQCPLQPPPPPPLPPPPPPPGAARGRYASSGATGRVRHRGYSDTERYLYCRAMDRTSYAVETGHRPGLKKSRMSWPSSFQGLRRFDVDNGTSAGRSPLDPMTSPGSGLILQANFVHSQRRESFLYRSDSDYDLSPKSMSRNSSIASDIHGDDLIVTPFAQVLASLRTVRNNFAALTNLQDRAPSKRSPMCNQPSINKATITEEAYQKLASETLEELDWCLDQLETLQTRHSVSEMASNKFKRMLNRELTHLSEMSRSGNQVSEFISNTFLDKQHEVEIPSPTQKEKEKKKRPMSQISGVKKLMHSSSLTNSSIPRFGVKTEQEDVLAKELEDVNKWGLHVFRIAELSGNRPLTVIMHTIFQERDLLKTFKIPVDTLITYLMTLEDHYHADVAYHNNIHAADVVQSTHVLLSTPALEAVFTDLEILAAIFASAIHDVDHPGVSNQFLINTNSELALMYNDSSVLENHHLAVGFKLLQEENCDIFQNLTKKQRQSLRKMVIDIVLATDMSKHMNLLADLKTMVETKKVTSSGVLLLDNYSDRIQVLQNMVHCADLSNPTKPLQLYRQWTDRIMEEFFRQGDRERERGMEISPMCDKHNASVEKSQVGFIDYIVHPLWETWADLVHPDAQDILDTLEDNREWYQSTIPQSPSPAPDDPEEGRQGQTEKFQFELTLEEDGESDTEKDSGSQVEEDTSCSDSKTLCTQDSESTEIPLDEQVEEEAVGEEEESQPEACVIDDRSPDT
Chain of Voltage-gated inwardly rectifying potassium channel KCNH2 (Q12809 whole entry): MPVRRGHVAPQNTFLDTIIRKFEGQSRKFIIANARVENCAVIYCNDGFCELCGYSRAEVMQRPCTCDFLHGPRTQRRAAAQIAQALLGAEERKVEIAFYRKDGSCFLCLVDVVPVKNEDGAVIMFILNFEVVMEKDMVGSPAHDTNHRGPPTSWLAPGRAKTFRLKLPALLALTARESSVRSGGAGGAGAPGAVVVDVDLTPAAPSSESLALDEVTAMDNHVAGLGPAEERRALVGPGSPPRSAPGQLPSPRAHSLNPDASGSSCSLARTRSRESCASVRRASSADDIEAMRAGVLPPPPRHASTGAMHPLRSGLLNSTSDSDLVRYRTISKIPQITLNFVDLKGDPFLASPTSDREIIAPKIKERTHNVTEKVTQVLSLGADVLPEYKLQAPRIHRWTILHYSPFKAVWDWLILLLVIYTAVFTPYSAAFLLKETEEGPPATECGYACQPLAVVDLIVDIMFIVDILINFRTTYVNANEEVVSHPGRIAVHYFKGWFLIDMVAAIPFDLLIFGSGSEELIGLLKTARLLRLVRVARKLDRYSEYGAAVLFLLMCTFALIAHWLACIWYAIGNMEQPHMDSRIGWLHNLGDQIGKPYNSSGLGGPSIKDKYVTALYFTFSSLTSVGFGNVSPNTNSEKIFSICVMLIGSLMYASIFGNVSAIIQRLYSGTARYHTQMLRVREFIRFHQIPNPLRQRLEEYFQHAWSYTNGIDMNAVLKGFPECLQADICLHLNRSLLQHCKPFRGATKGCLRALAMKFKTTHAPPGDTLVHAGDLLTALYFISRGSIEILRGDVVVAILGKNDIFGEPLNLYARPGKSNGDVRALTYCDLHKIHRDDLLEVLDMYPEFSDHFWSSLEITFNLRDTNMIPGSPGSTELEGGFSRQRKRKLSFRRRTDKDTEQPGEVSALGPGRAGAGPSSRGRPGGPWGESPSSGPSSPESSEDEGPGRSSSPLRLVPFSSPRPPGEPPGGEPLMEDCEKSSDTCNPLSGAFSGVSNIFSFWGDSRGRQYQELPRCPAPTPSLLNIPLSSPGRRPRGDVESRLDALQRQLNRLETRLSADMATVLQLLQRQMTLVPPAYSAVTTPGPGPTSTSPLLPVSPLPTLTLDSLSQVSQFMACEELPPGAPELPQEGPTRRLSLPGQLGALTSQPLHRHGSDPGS

Cc1csc(C(=O)N[C@H]2CC[C@@H](NC(=O)c3cc(F)cnc3Oc3cccc(-c4ccc(CN5C[C@@H](C)N[C@@H](C)C5)cc4CN4CCOCC4)c3)CC2)n1 showed a clearance [1] of 2.04 L/h/kg, an IC50 [2] of 20000 nM and an IC50 [3] of 0.0251 nM. It also gave an IC50 (PBMC) of 0.02 nM, an IC50 (Blood [4]) of 0.316 nM and a fraction unbound [5] of 0.045. The fraction unbound [6] was 0.23, the logD [7] was 1.9 and the microsomal CLint [8] was > 150 µL/min/mg. It also gave a hepatocyte CLint [9] of 10 µL/min/1e6 cells, a clearance [10] of 2.64 L/h/kg and a Vd [11] of 18 L/kg. For the same compound, the half-life [12] was 7 h, the half-life [13] was 8 h and the Vz/F (Rattus norvegicus [14]) was 27 L/kg. For the same compound, the ED80 (Rattus norvegicus [15]) was 20 mg/L (≈ 26.5 µM), the IC50 [16] was 0.02 nM and the IC50 [17] was < 10 nM. For the same compound, the IC50 [18] was < 10 nM, the Vd [19] was 26 L/kg and the Vd/F [20] was 44 L/kg. For the same compound, the bioavailability [21] was 16%, the half-life [22] was 15 h and the ED80 (Rattus norvegicus [23]) was 23 nM. The ED80 (Rattus norvegicus [24]) was 0.2 µg/kg, the “log K” value [25] was 1.32 and the Activity (Rattus norvegicus [26]) was 2 nM. For the same compound, the Activity (Rattus norvegicus [27]) was 12 nM, the Activity (Rattus norvegicus [28]) was 30 nM and the Activity (Rattus norvegicus [29]) was 90 nM. It also gave an Activity (Rattus norvegicus [30]) of 7 nM, an Activity (Rattus norvegicus [31]) of 22 nM and an Activity (Rattus norvegicus [32]) of 57 nM. For the same compound, the IC50 [33] was 0.02 nM.

For COc1cccc(Nc2c(C(N)=O)cnc3c(C)cc(S(=O)(=O)c4cccc(C(=O)N(C)C)c4)cc23)c1 [GSK-256066], the inhibition (Rattus norvegicus [34]) was “Active”, the inhibition (Rattus norvegicus [35]) was “inactive” and the inhibition (Rattus norvegicus [36]) was “inactive”. For the same compound, the IC50 [3] was < 0.01 nM, the IC50 (PBMC) was 0.00316 nM and the IC50 (Blood [4]) was 0.316 nM. For the same compound, the fraction unbound [5] was 0.015, the solubility [37] was 1.2 µM (≈ 0.622 µg/mL) and the microsomal CLint [8] was > 150 µL/min/mg. The Vdss (Rattus norvegicus [38]) was 0.75 L/kg, the t1/2 (Rattus norvegicus [39]) was 14.9 h and the half-life [13] was 8.1 h. The inhibition (Rattus norvegicus [40]) was “Active” and the IC50 (Blood [41]) was 0.251 nM.
